From ChEMBL document CHEMBL2021777 (J Med Chem, 2012)

Columns and labels:
[1] = biological target: D(2) dopamine receptor (Homo sapiens) (UniProt P14416); experiment: Displacement of [3H]N-methylspiperone from D2 at 10 uM
[2] = biological target: Neuronal acetylcholine receptor; alpha4/beta2 (Rattus norvegicus, UniProt P09483+P12390); experiment: Displacement of [3H] epibatidine from rat alpha4beta2* nAChR in rat forebrain by beta scintillation counting
[3] = biological target: Sigma non-opioid intracellular receptor 1 (Homo sapiens) (UniProt Q99720); experiment: Displacement of [3H]Pentazocine from sigma1 receptor at 10 uM
[4] = biological target: T1, Alpha-2A adrenergic receptor (Homo sapiens) (UniProt P08913); experiment: Displacement of [3H]Clonidine from alpha2A adrenergic receptor at 10 uM
T1 sequence (whole entry): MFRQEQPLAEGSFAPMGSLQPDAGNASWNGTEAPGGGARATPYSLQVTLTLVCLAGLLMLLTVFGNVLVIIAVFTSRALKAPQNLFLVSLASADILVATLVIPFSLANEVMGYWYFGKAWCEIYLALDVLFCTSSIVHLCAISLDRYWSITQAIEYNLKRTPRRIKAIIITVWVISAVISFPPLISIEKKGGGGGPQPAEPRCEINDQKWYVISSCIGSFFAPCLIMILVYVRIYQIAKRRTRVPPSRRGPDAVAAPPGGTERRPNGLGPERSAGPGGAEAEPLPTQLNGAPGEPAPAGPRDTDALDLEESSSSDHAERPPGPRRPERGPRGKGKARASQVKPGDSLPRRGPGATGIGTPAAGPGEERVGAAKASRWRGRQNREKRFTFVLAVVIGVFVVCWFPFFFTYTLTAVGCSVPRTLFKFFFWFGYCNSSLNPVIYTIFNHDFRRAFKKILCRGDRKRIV

hERG (KCNH2) = hERG (KCNH2) (Homo sapiens, UniProt Q12809); experiment: Inhibition of human ERG expressed in CHO cells at 10 uM by patch clamp electrophysiology assay; format: cell-based; settings: CHO cells expressing human ERG
In short: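 Automated patch-clamp electrophysiology on hERG K+ channels in CHO cell lines; inhibition measured at three concentrations: 0.1, 1 and 10 μM.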

[5] = biological target: Neuronal acetylcholine receptor; alpha4/beta2 (Homo sapiens, UniProt P17787+P43681); experiment: Partial agonist activity at human high sensitive alpha4beta2 nAChR expressed in SH-EP1 cells assessed as 86Rb+ ion efflux by flip-plate technique relative to sazetidine-A; format: functional, cell-based
In short: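 86Rb+ ion flux in SH-EP1 cells stably transfected with separate human α4 and β2 subunit cDNAs, expressing a mixture of high- and low-sensitivity α4β2 nAChRs. Cells kept at low passage (1−26). Efficacy at the HS form extrapolated relative to a reference agonist defined as a 100% full agonist.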

[6] = biological target: 5-hydroxytryptamine receptor 1B (Homo sapiens) (UniProt P28222); experiment: Displacement of [3H][…] from 5-HT1B at 10 uM
[7] = biological target: Beta-3 adrenergic receptor (Homo sapiens) (UniProt P13945); experiment: Displacement of [125I]Iodopindolol from beta3 adrenergic receptor at 10 uM
[8] = biological target: Muscarinic acetylcholine receptor M3 (Homo sapiens) (UniProt P20309); experiment: Displacement of [3H]QNB from M3 receptor at 10 uM
[9] = biological target: T2, Alpha-1B adrenergic receptor (Homo sapiens) (UniProt P35368); experiment: Displacement of [3H]Prazosin from alpha1B adrenergic receptor at 10 uM
T2 sequence (whole entry): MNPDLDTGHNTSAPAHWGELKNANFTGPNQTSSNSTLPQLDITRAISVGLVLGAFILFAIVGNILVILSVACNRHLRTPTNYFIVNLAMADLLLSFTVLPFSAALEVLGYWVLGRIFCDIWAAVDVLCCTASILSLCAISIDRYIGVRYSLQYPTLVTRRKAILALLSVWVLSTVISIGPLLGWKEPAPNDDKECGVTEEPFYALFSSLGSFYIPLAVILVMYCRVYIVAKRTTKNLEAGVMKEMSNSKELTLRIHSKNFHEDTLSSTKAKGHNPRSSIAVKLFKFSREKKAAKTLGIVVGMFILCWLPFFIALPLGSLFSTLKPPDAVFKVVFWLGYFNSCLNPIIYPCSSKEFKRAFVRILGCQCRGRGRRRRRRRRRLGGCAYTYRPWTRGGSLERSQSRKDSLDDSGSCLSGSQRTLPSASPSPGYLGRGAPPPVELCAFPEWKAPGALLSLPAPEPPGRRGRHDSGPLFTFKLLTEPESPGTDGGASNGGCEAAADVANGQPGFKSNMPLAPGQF

[10] = biological target: Histamine H2 receptor (Homo sapiens) (UniProt P25021); experiment: Displacement of [3H]Tiotidine from H2 histamine receptor at 10 uM
[11] = biological target: T3, 5-hydroxytryptamine receptor 1A (Homo sapiens) (UniProt P08908); experiment: Displacement of [3H]8-OH-DPAT from 5-HT1A at 10 uM
T3 sequence (whole entry): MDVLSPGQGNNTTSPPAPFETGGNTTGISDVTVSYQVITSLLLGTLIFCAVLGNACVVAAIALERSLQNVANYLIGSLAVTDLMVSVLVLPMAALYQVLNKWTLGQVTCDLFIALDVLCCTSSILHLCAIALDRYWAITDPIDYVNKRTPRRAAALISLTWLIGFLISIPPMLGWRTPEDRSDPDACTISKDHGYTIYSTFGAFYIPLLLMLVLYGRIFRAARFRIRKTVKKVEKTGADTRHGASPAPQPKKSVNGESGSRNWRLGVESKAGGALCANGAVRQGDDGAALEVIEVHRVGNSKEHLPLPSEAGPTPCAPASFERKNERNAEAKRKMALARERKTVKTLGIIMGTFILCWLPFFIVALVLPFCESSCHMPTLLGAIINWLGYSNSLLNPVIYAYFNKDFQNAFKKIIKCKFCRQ

[12] = Displacement of [3H]DTG from sigma2 receptor at 10 uM
[13] = biological target: T4, Alpha-1A adrenergic receptor (Homo sapiens) (UniProt P35348); experiment: Displacement of [3H]Prazosin from alpha1A adrenergic receptor at 10 uM
T4 sequence (whole entry): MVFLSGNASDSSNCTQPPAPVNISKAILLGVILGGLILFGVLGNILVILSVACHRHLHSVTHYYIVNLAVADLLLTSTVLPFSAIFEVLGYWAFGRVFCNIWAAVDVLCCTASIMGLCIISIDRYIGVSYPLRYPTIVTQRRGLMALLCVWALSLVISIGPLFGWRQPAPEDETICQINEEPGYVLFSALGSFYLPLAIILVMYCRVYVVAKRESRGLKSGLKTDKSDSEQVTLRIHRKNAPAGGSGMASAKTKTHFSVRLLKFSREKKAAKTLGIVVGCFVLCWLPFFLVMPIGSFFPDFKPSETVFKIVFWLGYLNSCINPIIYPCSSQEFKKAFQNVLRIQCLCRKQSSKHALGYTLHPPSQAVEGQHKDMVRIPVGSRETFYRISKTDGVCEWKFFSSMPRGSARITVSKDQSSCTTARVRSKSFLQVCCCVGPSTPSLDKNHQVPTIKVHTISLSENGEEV

Sequence of Muscarinic acetylcholine receptor M3 (Homo sapiens) (P20309 whole entry, looked up): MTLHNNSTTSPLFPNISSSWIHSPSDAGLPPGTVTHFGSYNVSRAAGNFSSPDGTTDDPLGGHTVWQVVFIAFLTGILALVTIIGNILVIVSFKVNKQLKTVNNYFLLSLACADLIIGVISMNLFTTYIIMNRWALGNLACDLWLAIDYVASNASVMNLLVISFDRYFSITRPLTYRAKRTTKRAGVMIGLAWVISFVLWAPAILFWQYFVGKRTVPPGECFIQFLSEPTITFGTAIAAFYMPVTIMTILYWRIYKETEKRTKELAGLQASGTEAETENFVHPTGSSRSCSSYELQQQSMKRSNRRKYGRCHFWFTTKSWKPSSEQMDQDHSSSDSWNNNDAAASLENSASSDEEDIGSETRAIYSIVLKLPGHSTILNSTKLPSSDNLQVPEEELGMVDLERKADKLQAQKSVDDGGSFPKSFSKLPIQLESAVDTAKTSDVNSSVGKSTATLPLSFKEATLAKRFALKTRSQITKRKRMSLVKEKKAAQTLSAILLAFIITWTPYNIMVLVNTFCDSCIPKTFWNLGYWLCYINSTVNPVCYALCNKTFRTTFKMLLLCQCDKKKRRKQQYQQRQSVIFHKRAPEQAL
Sequence of hERG (KCNH2) (Q12809 whole entry): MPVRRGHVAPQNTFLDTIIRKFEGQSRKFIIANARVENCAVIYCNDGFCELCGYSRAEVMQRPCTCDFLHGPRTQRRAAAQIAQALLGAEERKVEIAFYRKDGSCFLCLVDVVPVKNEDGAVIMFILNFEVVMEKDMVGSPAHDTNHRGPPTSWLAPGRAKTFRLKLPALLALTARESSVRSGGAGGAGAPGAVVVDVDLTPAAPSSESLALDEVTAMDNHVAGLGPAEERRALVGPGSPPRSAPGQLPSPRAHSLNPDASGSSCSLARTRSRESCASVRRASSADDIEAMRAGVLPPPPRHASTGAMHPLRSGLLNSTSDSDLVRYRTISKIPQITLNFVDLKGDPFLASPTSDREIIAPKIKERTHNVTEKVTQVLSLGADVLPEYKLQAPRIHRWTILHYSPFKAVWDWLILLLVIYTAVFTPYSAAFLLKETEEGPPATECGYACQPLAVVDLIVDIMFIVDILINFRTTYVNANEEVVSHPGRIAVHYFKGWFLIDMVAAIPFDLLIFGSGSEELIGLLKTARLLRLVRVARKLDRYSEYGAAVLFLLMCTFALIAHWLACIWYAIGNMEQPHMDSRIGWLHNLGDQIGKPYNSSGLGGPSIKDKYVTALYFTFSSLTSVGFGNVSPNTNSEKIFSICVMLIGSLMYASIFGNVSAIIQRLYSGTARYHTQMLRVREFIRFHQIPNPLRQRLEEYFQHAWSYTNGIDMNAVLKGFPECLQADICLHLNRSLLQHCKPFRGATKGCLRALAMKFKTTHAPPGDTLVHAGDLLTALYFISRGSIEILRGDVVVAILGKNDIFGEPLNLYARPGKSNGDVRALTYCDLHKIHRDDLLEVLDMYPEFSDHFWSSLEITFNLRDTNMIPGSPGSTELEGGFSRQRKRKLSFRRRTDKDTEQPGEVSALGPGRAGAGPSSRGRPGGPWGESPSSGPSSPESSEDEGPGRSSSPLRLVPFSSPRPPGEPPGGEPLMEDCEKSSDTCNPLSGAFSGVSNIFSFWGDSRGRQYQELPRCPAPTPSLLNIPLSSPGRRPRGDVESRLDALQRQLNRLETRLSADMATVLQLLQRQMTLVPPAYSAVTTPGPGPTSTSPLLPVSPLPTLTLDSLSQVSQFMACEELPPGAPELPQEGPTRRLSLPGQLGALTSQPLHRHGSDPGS
Sequence of Histamine H2 receptor (Homo sapiens) (P25021 whole entry): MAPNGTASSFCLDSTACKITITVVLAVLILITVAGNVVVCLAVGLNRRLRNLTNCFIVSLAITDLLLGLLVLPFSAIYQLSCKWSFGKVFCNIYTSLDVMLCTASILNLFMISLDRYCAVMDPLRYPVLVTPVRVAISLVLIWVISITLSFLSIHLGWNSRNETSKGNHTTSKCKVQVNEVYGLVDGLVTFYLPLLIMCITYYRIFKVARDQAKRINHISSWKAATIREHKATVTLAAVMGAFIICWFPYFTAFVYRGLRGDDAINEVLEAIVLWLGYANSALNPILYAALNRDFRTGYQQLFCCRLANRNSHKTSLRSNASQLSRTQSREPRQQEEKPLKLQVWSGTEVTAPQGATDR
Sequence of D(2) dopamine receptor (Homo sapiens) (P14416 whole entry): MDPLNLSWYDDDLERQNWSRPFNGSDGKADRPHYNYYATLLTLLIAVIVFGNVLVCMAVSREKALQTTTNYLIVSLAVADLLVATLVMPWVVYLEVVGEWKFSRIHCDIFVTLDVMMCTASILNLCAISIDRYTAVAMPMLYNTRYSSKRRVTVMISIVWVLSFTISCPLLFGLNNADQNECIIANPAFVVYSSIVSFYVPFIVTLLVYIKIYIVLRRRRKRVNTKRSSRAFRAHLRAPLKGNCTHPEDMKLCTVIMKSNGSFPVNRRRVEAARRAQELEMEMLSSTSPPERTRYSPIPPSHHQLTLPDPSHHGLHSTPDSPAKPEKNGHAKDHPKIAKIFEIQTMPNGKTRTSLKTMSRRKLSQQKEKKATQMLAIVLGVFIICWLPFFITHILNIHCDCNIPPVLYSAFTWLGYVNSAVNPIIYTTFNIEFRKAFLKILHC
Sequence of Neuronal acetylcholine receptor; alpha4/beta2 (Rattus norvegicus, UniProt P09483+P12390) (P09483 whole entry): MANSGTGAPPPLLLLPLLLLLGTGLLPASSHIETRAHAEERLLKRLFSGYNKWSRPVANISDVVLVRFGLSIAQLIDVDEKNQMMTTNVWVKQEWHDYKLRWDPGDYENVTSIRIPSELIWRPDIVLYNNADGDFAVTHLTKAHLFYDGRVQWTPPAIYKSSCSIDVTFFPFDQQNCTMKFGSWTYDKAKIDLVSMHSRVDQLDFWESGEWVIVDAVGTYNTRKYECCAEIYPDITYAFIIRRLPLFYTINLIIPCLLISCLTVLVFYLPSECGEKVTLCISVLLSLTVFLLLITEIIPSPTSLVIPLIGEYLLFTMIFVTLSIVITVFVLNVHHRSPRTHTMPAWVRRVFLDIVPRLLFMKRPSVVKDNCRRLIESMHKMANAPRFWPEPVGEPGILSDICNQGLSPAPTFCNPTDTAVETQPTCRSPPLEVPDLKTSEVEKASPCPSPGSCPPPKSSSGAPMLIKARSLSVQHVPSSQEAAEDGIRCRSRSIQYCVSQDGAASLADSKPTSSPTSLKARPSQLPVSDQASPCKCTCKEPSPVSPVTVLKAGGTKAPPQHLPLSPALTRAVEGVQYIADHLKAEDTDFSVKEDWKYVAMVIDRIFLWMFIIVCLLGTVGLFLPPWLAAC
Sequence of Neuronal acetylcholine receptor; alpha4/beta2 (Rattus norvegicus, UniProt P09483+P12390) (P12390 whole entry): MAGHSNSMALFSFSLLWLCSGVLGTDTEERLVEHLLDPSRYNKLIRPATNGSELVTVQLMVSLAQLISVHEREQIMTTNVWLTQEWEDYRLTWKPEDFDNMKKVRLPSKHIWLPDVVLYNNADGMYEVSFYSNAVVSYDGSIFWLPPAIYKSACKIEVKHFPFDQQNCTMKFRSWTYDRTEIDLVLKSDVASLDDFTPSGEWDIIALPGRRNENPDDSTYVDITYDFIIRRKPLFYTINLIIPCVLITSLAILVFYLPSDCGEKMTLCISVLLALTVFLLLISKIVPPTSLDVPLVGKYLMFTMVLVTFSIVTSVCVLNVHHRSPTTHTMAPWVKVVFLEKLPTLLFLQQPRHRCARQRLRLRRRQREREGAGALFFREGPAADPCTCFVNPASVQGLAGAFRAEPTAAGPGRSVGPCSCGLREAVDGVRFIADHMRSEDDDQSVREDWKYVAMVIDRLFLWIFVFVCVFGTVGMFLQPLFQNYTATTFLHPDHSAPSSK
Sequence of Beta-3 adrenergic receptor (Homo sapiens) (P13945 whole entry, looked up): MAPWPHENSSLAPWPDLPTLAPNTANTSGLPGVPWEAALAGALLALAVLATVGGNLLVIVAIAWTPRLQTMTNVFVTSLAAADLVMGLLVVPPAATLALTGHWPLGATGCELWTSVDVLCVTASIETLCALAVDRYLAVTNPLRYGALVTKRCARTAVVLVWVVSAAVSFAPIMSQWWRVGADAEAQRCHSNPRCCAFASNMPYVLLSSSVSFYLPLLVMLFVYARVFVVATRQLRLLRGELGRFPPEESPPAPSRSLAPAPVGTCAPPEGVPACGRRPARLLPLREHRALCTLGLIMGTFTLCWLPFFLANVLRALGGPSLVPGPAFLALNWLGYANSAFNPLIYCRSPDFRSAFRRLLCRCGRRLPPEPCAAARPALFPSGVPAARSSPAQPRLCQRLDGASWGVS
Sequence of 5-hydroxytryptamine receptor 1B (Homo sapiens) (P28222 whole entry): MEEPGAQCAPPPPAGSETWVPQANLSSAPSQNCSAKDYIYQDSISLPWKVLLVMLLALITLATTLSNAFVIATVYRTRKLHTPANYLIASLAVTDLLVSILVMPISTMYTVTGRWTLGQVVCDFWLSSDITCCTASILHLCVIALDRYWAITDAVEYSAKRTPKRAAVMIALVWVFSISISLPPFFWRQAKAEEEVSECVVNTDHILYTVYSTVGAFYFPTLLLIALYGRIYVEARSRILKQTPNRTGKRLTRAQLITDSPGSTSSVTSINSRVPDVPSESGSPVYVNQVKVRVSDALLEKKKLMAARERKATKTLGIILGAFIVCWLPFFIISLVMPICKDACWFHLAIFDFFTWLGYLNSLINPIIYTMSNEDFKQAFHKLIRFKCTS
Sequence of Sigma non-opioid intracellular receptor 1 (Homo sapiens) (Q99720 whole entry): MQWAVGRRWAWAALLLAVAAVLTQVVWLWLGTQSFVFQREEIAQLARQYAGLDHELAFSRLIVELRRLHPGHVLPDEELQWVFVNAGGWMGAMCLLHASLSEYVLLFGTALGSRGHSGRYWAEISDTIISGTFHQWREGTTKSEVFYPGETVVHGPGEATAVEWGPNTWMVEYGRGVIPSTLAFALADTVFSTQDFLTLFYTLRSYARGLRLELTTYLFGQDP

CNC(=O)OCC[C@H]1C[C@@H]1c1cncc(OC[C@@H]2CCN2)c1
inhibition [1]: 0.7% | Ki [2]: 1.7 nM | inhibition [3]: 3.9% | inhibition [4]: 15.5% | inhibition at 10 µM (hERG (KCNH2)): 16.6% | Efficacy [5]: 77% | inhibition [6]: -2.6% | inhibition [7]: 10.6% | inhibition [8]: 30.2% | inhibition [9]: 14.1% | inhibition [10]: 14.6% | inhibition [11]: 25% | inhibition [12]: -4.2% | inhibition [13]: 2.5%

COCC[C@H]1C[C@@H]1c1cncc(OC[C@@H]2CCN2)c1
inhibition [1]: -1.8% | Ki [2]: 0.3 nM | inhibition [3]: 58.7% | inhibition [4]: 9.7% | inhibition at 10 µM (hERG (KCNH2)): 13.7% | Efficacy [5]: 60% | inhibition [6]: -1.8% | inhibition [7]: 25.3% | inhibition [8]: 9.6% | inhibition [9]: 8.6% | inhibition [10]: 26.2% | inhibition [11]: -7.2% | inhibition [12]: 15% | inhibition [13]: -1.6%

OCC[C@H]1C[C@@H]1c1cncc(OC[C@@H]2CCN2)c1
inhibition [1]: -7.4% | Ki [2]: 0.5 nM | inhibition [3]: 0.5% | inhibition [4]: -5.3% | inhibition at 10 µM (hERG (KCNH2)): 19.1% | Efficacy [5]: 92% | inhibition [6]: 9.3% | inhibition [7]: 24.3% | inhibition [8]: 0% | inhibition [9]: -4.5% | inhibition [10]: 18.4% | inhibition [11]: -7.7% | inhibition [12]: 10% | inhibition [13]: -1.6%
